Measured values taken from ChEMBL document CHEMBL5030522, “A Convenient Chemoenzymatic Preparation of Chimeric Macrocyclic Peptide Antibiotics with Potent Activity against Gram-Negative Pathogens” (2021).
Converted amounts (≈) assume the structure as drawn. Numbered stars: 1 amine (or outer) side, 2 acyl side, 3 side chain; on linkers, the order of the positions; unused ones are H or OH. Bridge positions count the residues as written; N and C are the ends. Square brackets hold non-standard residues; d marks the D form. Peptide text beside a SMILES is read from it. I, II: the chains in the order shown. X3 = NC(=O)[C@H](Cc1cn(CCCCC(=O)[*:2])nn1)N[*:1]; X2 = NC(=O)[C@H](Cc1cn(CC(=O)[*:2])nn1)N[*:1]; Tle = CC(C)(C)[C@H](N)C(=O)O; dDab = NCC[C@@H](N)C(=O)O; hSer = N[C@@H](CCO)C(=O)O; Dab = NCC[C@H](N)C(=O)O

How the values were obtained:
Type in all cases: functional
Acinetobacter baumannii [1] = experiment: Antibacterial activity against Acinetobacter baumannii ATCC 17978 assessed as inhibition of bacterial growth after 16 hrs by broth microdilution method
How it was run: (§1)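 MIC per CLSI broth microdilution. Strains streaked from glycerol stocks on blood agar, 16 h at 37 °C. Single colonies inoculated into cation-adjusted Mueller-Hinton broth (10 mg L–1 Mg2+, 25 mg L–1 Ca2+). Peptides serially diluted in this broth with 0.002% (v/v) final polysorbate-80 in polypropylene plates. Inoculum 5 × 10^5 CFU mL–1. Plates sealed, 16 h at 37 °C, growth scored visually. MIC in μg/mL, triplicates on two separate days.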

Pseudomonas aeruginosa [2] = experiment: Antibacterial activity against Pseudomonas aeruginosa M-120 assessed as inhibition of bacterial growth after 16 hrs by broth microdilution method; how it was run: as §1
Klebsiella pneumoniae [3] = experiment: Antibacterial activity against Klebsiella pneumoniae ATCC 11228 assessed as inhibition of bacterial growth after 16 hrs by broth microdilution method; how it was run: as §1
Escherichia coli [4] = experiment: Antibacterial activity against Escherichia coli producing MCR2 assessed as inhibition of bacterial growth after 16 hrs by broth microdilution method; how it was run: as §1
Pseudomonas aeruginosa [5] = experiment: Antibacterial activity against Pseudomonas aeruginosa producing NDM1 assessed as inhibition of bacterial growth after 16 hrs by broth microdilution method
How it was run: (§2)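 CLSI broth microdilution. Strains grown from glycerol stocks on blood agar 16 h at 37 °C; colonies used to inoculate CAMHB containing 10 mg L–1 Mg2+ and 25 mg L–1 Ca2+. Peptides dissolved in CAMHB with 0.002% (v/v) final polysorbate-80, serially diluted in polypropylene plates; inoculum 5 × 10^5 CFU mL–1. Sealed, 16 h at 37 °C, growth scored visually. MIC in μg/mL; three or more measurements on multiple days.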

Acinetobacter baumannii [6] = experiment: Antibacterial activity against multidrug-resistant Acinetobacter baumannii assessed as inhibition of bacterial growth after 16 hrs by broth microdilution method; how it was run: as §2
Staphylococcus aureus = experiment: Antibacterial activity against methicillin resistant Staphylococcus aureus USA300 by measuring MIC after 16 hrs by broth microdilution method; how it was run: as §2
Escherichia coli [7] = experiment: Antibacterial activity against Escherichia coli producing NDM1 assessed as inhibition of bacterial growth after 16 hrs by broth microdilution method; how it was run: as §2
Klebsiella pneumoniae [8] = experiment: Antibacterial activity against Klebsiella pneumoniae producing NDM1 assessed as inhibition of bacterial growth after 16 hrs by broth microdilution method; how it was run: as §1
Acinetobacter baumannii [9] = experiment: Antibacterial activity against Acinetobacter baumannii ATCC 9955 assessed as inhibition of bacterial growth after 16 hrs by broth microdilution method; how it was run: as §1
Escherichia coli [10] = experiment: Antibacterial activity against Escherichia coli producing MCR3 assessed as inhibition of bacterial growth after 16 hrs by broth microdilution method; how it was run: as §1
Escherichia coli [11] = experiment: Antibacterial activity against Escherichia coli ATCC 35218 assessed as inhibition of bacterial growth after 16 hrs by broth microdilution method; how it was run: as §1
Escherichia coli [12] = experiment: Antibacterial activity against Escherichia coli producing MCR1 assessed as inhibition of bacterial growth after 16 hrs by broth microdilution method; how it was run: as §1
Pseudomonas aeruginosa [13] = experiment: Antibacterial activity against Pseudomonas aeruginosa NRZ 08418 producing NDM1 assessed as inhibition of bacterial growth after 16 hrs by broth microdilution method; how it was run: as §1
Acinetobacter baumannii [14] = experiment: Antibacterial activity against Acinetobacter baumannii NRZ 00687 producing NDM2 assessed as inhibition of bacterial growth after 16 hrs by broth microdilution method; how it was run: as §1
Pseudomonas aeruginosa [15] = experiment: Antibacterial activity against Pseudomonas aeruginosa ATCC 27853 assessed as inhibition of bacterial growth after 16 hrs by broth microdilution method; how it was run: as §1

SMILES	MIC (Acinetobacter baumannii [1])	MIC (Pseudomonas aeruginosa [2])	MIC (Klebsiella pneumoniae [3])	MIC (Escherichia coli [4])	MIC (Pseudomonas aeruginosa [5])	MIC (Acinetobacter baumannii [6])	MIC (Staphylococcus aureus)	MIC (Escherichia coli [7])	MIC (Klebsiella pneumoniae [8])	MIC (Acinetobacter baumannii [9])	MIC (Escherichia coli [10])	MIC (Escherichia coli [11])	MIC (Escherichia coli [12])	MIC (Pseudomonas aeruginosa [13])	MIC (Acinetobacter baumannii [14])	MIC (Pseudomonas aeruginosa [15])
CC(C)C[C@@H]1NC(=O)[C@@H](Cc2ccccc2)NC(=O)[C@H](CCN)NC(=O)[C@@H](NC(=O)[C@H](CCN)NC(=O)[C@@H](NC(=O)[C@H](CCN)NC(=O)CC[C@@H]2NC(=O)[C@H](CCN)NC(=O)[C@H](Cc3ccc(O)cc3)NC(=O)[C@H]([C@@H](C)O)NC(=O)[C@H](C(C)C)NC(=O)[C@@H]3CCCN3C(=O)[C@@H](C)NC(=O)[C@H](CO)NC(=O)[C@H](C)NC(=O)[C@H](C(C)(C)C)NC(=O)[C@H](CCO)NC(=O)[C@H](Cc3c[nH]c4ccccc34)NC(=O)[C@H](CCO)NC(=O)[C@@H](CCN)NC2=O)[C@@H](C)O)CCNC(=O)[C@H]([C@@H](C)O)NC(=O)[C@H](CCN)NC(=O)[C@H](CCN)NC1=O (I: cyclo([dDab][hSer]W[hSer][Tle]AS[dA]PVTY[Dab]E) / II: [Dab]T[Dab][Dab][Dab][dF]L[Dab][Dab]T; amide I:14-II:N; lactam II:4-II:C)	0.4 µg/mL (≈ 0.156 µM)	1.6 µg/mL (≈ 0.624 µM)	0.2 µg/mL (≈ 0.0779 µM)	0.4 µg/mL (≈ 0.156 µM)	0.8 µg/mL (≈ 0.312 µM)	0.4 µg/mL (≈ 0.156 µM)	> 6.4 µg/mL	0.1 µg/mL (≈ 0.039 µM)	0.4 µg/mL (≈ 0.156 µM)	0.2 µg/mL (≈ 0.0779 µM)	0.4 µg/mL (≈ 0.156 µM)	–	–	–	–	–
CC(C)C[C@@H]1NC(=O)[C@@H](CC(C)C)NC(=O)[C@H](CCN)NC(=O)[C@@H](NC(=O)[C@H](CCN)NC(=O)[C@@H](NC(=O)CCCCn2cc(C[C@H](NC(=O)CC[C@@H]3NC(=O)[C@H](CCN)NC(=O)[C@H](Cc4ccc(O)cc4)NC(=O)[C@H]([C@@H](C)O)NC(=O)[C@H](C(C)C)NC(=O)[C@@H]4CCCN4C(=O)[C@@H](C)NC(=O)[C@H](CO)NC(=O)[C@H](C)NC(=O)[C@H](C(C)(C)C)NC(=O)[C@H](CCO)NC(=O)[C@H](Cc4c[nH]c5ccccc45)NC(=O)[C@H](CCO)NC(=O)[C@@H](CCN)NC3=O)C(N)=O)nn2)[C@@H](C)O)CCNC(=O)[C@H]([C@@H](C)O)NC(=O)[C@H](CCN)NC(=O)[C@H](CCN)NC1=O (I: cyclo([dDab][hSer]W[hSer][Tle]AS[dA]PVTY[Dab]E) / II: T[Dab][Dab][Dab][dL]L[Dab][Dab]T; linker I:14-II:N via X3; lactam II:3-II:C)	1 µg/mL (≈ 0.375 µM)	–	2 µg/mL (≈ 0.749 µM)	4 µg/mL (≈ 1.5 µM)	2 µg/mL (≈ 0.749 µM)	2 µg/mL (≈ 0.749 µM)	> 64 µg/mL	–	4 µg/mL (≈ 1.5 µM)	2 µg/mL (≈ 0.749 µM)	–	1 µg/mL (≈ 0.375 µM)	4 µg/mL (≈ 1.5 µM)	4 µg/mL (≈ 1.5 µM)	–	–
CC[C@H](C)CCCCC(=O)N[C@@H](CCN)C(=O)N[C@H](C(=O)N[C@@H](CCN)C(=O)N[C@H]1CCNC(=O)[C@H]([C@@H](C)O)NC(=O)[C@H](CCN)NC(=O)[C@H](CCN)NC(=O)[C@H](CC(C)C)NC(=O)[C@@H](CC(C)C)NC(=O)[C@H](CCN)NC1=O)[C@@H](C)O	0.4 µg/mL (≈ 0.342 µM)	0.8 µg/mL (≈ 0.684 µM)	0.1 µg/mL (≈ 0.0855 µM)	> 6.4 µg/mL	0.4 µg/mL (≈ 0.342 µM)	0.4 µg/mL (≈ 0.342 µM)	> 6.4 µg/mL	0.1 µg/mL (≈ 0.0855 µM)	1.6 µg/mL (≈ 1.37 µM)	0.4 µg/mL (≈ 0.342 µM)	3.2 µg/mL (≈ 2.74 µM)	0.1 µg/mL (≈ 0.0855 µM)	3.2 µg/mL (≈ 2.74 µM)	0.8 µg/mL (≈ 0.684 µM)	0.2 µg/mL (≈ 0.171 µM)	1.6 µg/mL (≈ 1.37 µM)
CC(C)C[C@@H]1NC(=O)[C@@H](CC(C)C)NC(=O)[C@H](CCN)NC(=O)[C@@H](NC(=O)[C@H](CCN)NC(=O)[C@@H](NC(=O)Cn2cc(C[C@H](NC(=O)CC[C@@H]3NC(=O)[C@H](CCN)NC(=O)[C@H](Cc4ccc(O)cc4)NC(=O)[C@H]([C@@H](C)O)NC(=O)[C@H](C(C)C)NC(=O)[C@@H]4CCCN4C(=O)[C@@H](C)NC(=O)[C@H](CO)NC(=O)[C@H](C)NC(=O)[C@H](C(C)(C)C)NC(=O)[C@H](CCO)NC(=O)[C@H](Cc4c[nH]c5ccccc45)NC(=O)[C@H](CCO)NC(=O)[C@@H](CCN)NC3=O)C(N)=O)nn2)[C@@H](C)O)CCNC(=O)[C@H]([C@@H](C)O)NC(=O)[C@H](CCN)NC(=O)[C@H](CCN)NC1=O (I: cyclo([dDab][hSer]W[hSer][Tle]AS[dA]PVTY[Dab]E) / II: T[Dab][Dab][Dab][dL]L[Dab][Dab]T; linker I:14-II:N via X2; lactam II:3-II:C)	–	4 µg/mL (≈ 1.52 µM)	–	2 µg/mL (≈ 0.761 µM)	2 µg/mL (≈ 0.761 µM)	1 µg/mL (≈ 0.381 µM)	> 6.4 µg/mL	–	2 µg/mL (≈ 0.761 µM)	2 µg/mL (≈ 0.761 µM)	–	0.5 µg/mL (≈ 0.19 µM)	2 µg/mL (≈ 0.761 µM)	–	0.5 µg/mL (≈ 0.19 µM)	1 µg/mL (≈ 0.381 µM)
